Structures are written as SMILES. Calls of active or inactive are those of the source. No cut-off for these calls is given here.

One assay deals with NCI-H1650. The experiment in a line: Cytotoxicity against human NCI-H1650 cells assessed as growth inhibition after 48 hrs by MTT assay. Format: functional.
Details: not given
Put shortly: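 H1650 cells were exposed to drug for 48 h at five concentrations bracketing 1–40 μM in 10 μM steps, with MTT read-out. GI50 is given only where the data form a sigmoidal dose response.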
For orientation: Tetrazolium dyes change colour on reduction, which living cells bring about.
For orientation: GI50 means the concentration giving 50% growth inhibition. As for `O=S(=O)(NCCCN(c1ccccc1)c1cccc(Cl)c1)c1ccc(C(F)(F)F)cc1`, the GI50 entry was “inactive”.

With `O=S(=O)(NCCCN1c2ccccc2CCc2ccccc21)C(F)(F)F`, the GI50 result is “inactive”. On the same count and under the same terms, the value for `CCCN1c2ccccc2Sc2ccc(Cl)cc21` was “inactive”; that for `O=S(=O)(c1ccc(OC(F)(F)F)cc1)N1CCC(=C2c3ccccc3CCc3ccccc32)CC1` was “inactive”; that for `CN(CCN1c2ccccc2CCc2ccc(Cl)cc21)S(=O)(=O)c1ccc(C(F)(F)F)cc1` was “inactive”. On the same count and under the same terms, the value for `CN(C)S(=O)(=O)NCCCN1c2ccccc2CCc2ccccc21` was “inactive”. Consider `O=S(=O)(NCCCN(c1ccccc1)c1cccc(Cl)c1)c1ccc(Cl)cc1`, for which the GI50 entry is “inactive”. Same read-out and setting: as for `O=S(=O)(NCCCN1c2ccccc2CCc2ccccc21)c1cccnc1`, the entry is “inactive”. On the same count and under the same terms, as for `O=S(=O)(CCCN1c2ccccc2CCc2ccc(Cl)cc21)c1ccc(OC(F)(F)F)cc1`, the entry is “inactive”; as for `O=S(=O)(c1ccc(OC(F)(F)F)cc1)N1CCCCC1CCN1c2ccccc2CCc2ccccc21` (configuration not stated), “inactive”.

On to `Cc1ccccc1S(=O)(=O)NCCCN1c2ccccc2Sc2ccc(Cl)cc21`, for which the GI50 result was “inactive”. The same measure, in the same setting: the value for `O=S(=O)(NCCCN1c2ccccc2CCc2cncnc21)c1ccc(Cl)cc1` was “inactive”; that for `COc1ccc(OC(=O)NCCCN2c3ccccc3Sc3ccc(Cl)cc32)cc1` was “inactive”. On to `CC(C)S(=O)(=O)NCCCN1c2ccccc2CCc2ccc(Cl)cc21`, for which the GI50 result is “inactive”.

As to `O=S(=O)(NCCCCN1c2ccccc2CCc2ccc(Cl)cc21)c1ccc(OC(F)(F)F)cc1`, the GI50 result is “inactive”.

For `O=C(NCCCN1c2ccccc2CCc2ccc(Cl)cc21)c1ccccc1`, the GI50 entry was “inactive”. For the compound `COC(=O)NCCN1c2ccccc2Sc2ccc(Cl)cc21`, the GI50 entry was “inactive”. The same measure, in the same setting: as for `O=S(=O)(NCCCN1CCCCc2ccccc21)c1ccc(OC(F)(F)F)cc1`, the entry is “inactive”; as for `O=S(=O)(c1ccc(Cl)cc1)N1CCCCC1CCN1c2ccccc2Sc2ccc(Cl)cc21` (configuration not stated), “inactive”; as for `O=S(=O)(NCCCCN1c2ccccc2CCc2ccc(Cl)cc21)c1ccc(C(F)(F)F)cc1`, “inactive”.

For the compound `CN(CCCN1c2ccccc2Sc2ccc(Cl)cc21)S(=O)(=O)c1ccc(Cl)cc1`, the GI50 result is “inactive”. The same measure, in the same setting: as for `O=S(=O)(NCCCN1CCCCc2ccccc21)c1ccc(Cl)cc1`, the entry is “inactive”; as for `CN(CCCN1c2ccccc2CCc2ccc(Cl)cc21)S(=O)(=O)c1ccc(C(F)(F)F)cc1`, “inactive”; as for `O=S(=O)(NCCCCN1c2ccccc2CCc2ccc(Cl)cc21)c1ccc(Cl)cc1`, “inactive”. The same measure, in the same setting: as for `O=S(=O)(NCCCN1c2ccccc2CCc2ccc(Cl)cc21)c1ccc(Cl)cc1Cl`, the entry is “inactive”.

Staying with this assay, now noted: NCI-H1650, 48 h.
For `O=S(=O)(NC1CCC2(OC1)c1ccccc1CCc1ccccc12)c1ccc(OC(F)(F)F)cc1` (configuration not stated), the GI50 turned out to be 13 µM. As to `O=S(=O)(NCCCN1c2ccccc2CCc2ccccc21)c1ccc(-n2cccn2)cc1`, the GI50 was > 40 µM.

As for `O=S(=O)(NCC/C=C1/c2ccccc2Sc2ccc(Cl)cc21)c1ccc(OC(F)(F)F)cc1`, the 50% growth inhibitory concentration (GI50) was determined as 40 µM. Regarding `O=S(=O)(NC1CCC(=C2c3ccccc3CCc3ccccc32)CC1)c1ccc(Cl)cc1` (configuration not stated), the GI50 was found to be 20 µM. The same measure, in the same setting: the value for `O=S(=O)(NCCCN1c2ccccc2CCc2ccccc21)c1ccc(Oc2ccccc2)nc1` was > 40 µM; that for `O=S(=O)(NCCCN1c2ccccc2CCc2ccc(Cl)cc21)c1ccccc1OC(F)(F)F` was 25 µM. As to `CN(C)CCC=C1c2ccccc2CCc2ccccc21` [AMITRIPTYLINE], the GI50 was > 40 µM.

Take `O=S(=O)(NCCN1c2ccccc2CCc2ccc(Cl)cc21)c1ccc(Cl)cc1`: the GI50 is 19.1 µM. Take `O=S(=O)(NC[C@@H](O)CN1c2ccccc2CCc2ccccc21)c1ccc(OC(F)(F)F)cc1`: the GI50 is 18 µM. Take `O=S(=O)(NC1CCC(=C2c3ccccc3CCc3ccccc32)CC1)c1ccc(OC(F)(F)F)cc1` (configuration not stated): the GI50 was 20 µM. Turning to `O=S(=O)(NCCCN1c2ccccc2CCc2ccc(Cl)cc21)c1ccc(Cl)c(Cl)c1`, the GI50 amounted to 21.3 µM.

In the case of `Cc1nn(C)c(C)c1S(=O)(=O)NCCCN1c2ccccc2CCc2ccccc21`, the GI50 is > 40 µM. As for `O=S(=O)(N[C@H]1CC[C@@H](N2c3ccccc3CCc3ccccc32)CC1)c1ccc(OC(F)(F)F)cc1`, the GI50 was > 40 µM.

For the compound `O=S(=O)(NCCCN1c2ccccc2CCc2ccccc21)c1ccc(N2CCOCC2)cn1`, the GI50 is > 40 µM. Still for that read-out and setting: as for `O=S(=O)(NCCCN1c2ccccc2CCc2ccc(Cl)cc21)c1ccc2ccccc2c1`, the figure is > 40 µM; as for `O=S(=O)(NCCCN1c2ccccc2Sc2ccc(Cl)cc21)c1ccc(OC(F)(F)F)cc1`, > 40 µM. Turning to `N#Cc1ccc(S(=O)(=O)NCCCN2c3ccccc3Sc3ccc(Cl)cc32)cc1`, the GI50 was > 40 µM. Still for that read-out and setting: as for `CC(CNS(=O)(=O)c1ccc(OC(F)(F)F)cc1)CN1c2ccccc2CCc2ccccc21` (configuration not stated), the figure is 20 µM. On to `O=S(=O)(NC1CCOC2(C1)c1ccccc1CCc1ccccc12)c1ccc(OC(F)(F)F)cc1` (configuration not stated), for which the GI50 is > 40 µM. The same measure, in the same setting: the value for `O=S(=O)(NCCCN1c2ccccc2CCc2ccccc21)c1ccc(C(F)(F)F)cc1` was 14.3 µM; that for `Cn1c(=O)oc2cc(S(=O)(=O)NCCCN3c4ccccc4CCc4ccccc43)ccc21` was > 40 µM. Still for that read-out and setting: the value for `N#Cc1ccc(S(=O)(=O)NCCC=C2c3ccccc3CCc3ccccc32)cc1` was 25 µM. On the same count and under the same terms, as for `CC(=O)NCCCN1c2ccccc2Sc2ccc(Cl)cc21`, the figure is > 40 µM; as for `Cc1ccc(S(=O)(=O)NCCCCN2c3ccccc3Sc3ccc(Cl)cc32)cc1`, > 40 µM; as for `O=S(=O)(N[C@@H]1CCC[C@@H](N2c3ccccc3CCc3ccccc32)C1)c1ccc(OC(F)(F)F)cc1`, 18 µM. In the case of `Cc1ccc(S(=O)(=O)NCCN2c3ccccc3Sc3ccc(Cl)cc32)cc1`, the GI50 came to 24.4 µM. Consider `O=S(=O)(NCCCN1c2ccccc2CCc2ccccc21)c1ccc(Cl)cc1`, for which the GI50 is 20.6 µM.

Take `O=S(=O)(NCCNC1c2ccccc2CCc2ccccc21)c1ccc(Cl)cc1`: the GI50 was 26 µM. With `CN(C)CCC=C1c2ccccc2COc2ccccc21` [DOXEPIN], the GI50 is > 40 µM.

For `O=S(=O)(NCCCN1c2ccccc2CCc2ncccc21)c1ccc(OC(F)(F)F)cc1`, the GI50 turned out to be 27 µM.

Take `O=S(=O)(NCCCN1c2ccccc2CCc2ccccc21)c1cnc(Cl)c(Br)c1`: the GI50 was > 40 µM. Turning to `O=S(=O)(NCCCN1c2ccccc2CCc2cncnc21)c1ccc(OC(F)(F)F)cc1`, the GI50 was > 40 µM. On the same count and under the same terms, the value for `O=C1COc2ccc(S(=O)(=O)NCCCN3c4ccccc4CCc4ccccc43)cc2N1` was 22 µM; that for `O=S(=O)(NCCCN1c2ccccc2CCc2ccc(Cl)cc21)c1cccc2ccccc12` was > 40 µM.

Consider `O=S(=O)(NC1CCCC(=C2c3ccccc3CCc3ccccc32)C1)c1ccc(Cl)cc1` (configuration not stated), for which the GI50 amounted to 17 µM.

On to `CN(C)C(=O)NCCCN1c2ccccc2CCc2ccc(Cl)cc21`, for which the GI50 is > 40 µM. Turning to `CC(CN1c2ccccc2Sc2ccccc21)N(C)C` (configuration not stated) [PROMETHAZINE], the GI50 was > 40 µM. The same measure, in the same setting: as for `O=S(=O)(NCCCN1c2ccccc2CCc2ccc(Cl)cc21)c1cc(Cl)sc1Cl`, the figure is 25 µM. Still for that read-out and setting: as for `O=S(=O)(NCCCN1c2ccccc2CCc2ccc(Cl)cc21)c1ccc(C(F)(F)F)cc1`, the figure is 12.6 µM. Same read-out and setting: the value for `COC(=O)NCCCCN1c2ccccc2Sc2ccc(Cl)cc21` was > 40 µM; that for `O=S(=O)(NC1CCC2(OC1)c1ccccc1CCc1ccccc12)c1ccc(F)cc1` (configuration not stated) was 20 µM; that for `O=S(=O)(NCCN1c2ccccc2Sc2ccc(Cl)cc21)c1ccc(C(F)(F)F)cc1` was 25 µM. Consider `O=S(=O)(NC1CCCC(=C2c3ccccc3CCc3ccccc32)C1)c1ccc(OC(F)(F)F)cc1` (configuration not stated), for which the GI50 was 15 µM. Still for that read-out and setting: as for `O=S(=O)(NCCN1c2ccccc2CCc2ccc(Cl)cc21)c1ccc(C(F)(F)F)cc1`, the figure is 16.4 µM; as for `NCCCN1c2ccccc2Sc2ccc(Cl)cc21`, 10 µM; as for `O=S(=O)(NCCCN1c2ccccc2CCc2ccc(Cl)cc21)c1ccc(Cl)cc1`, 20 µM. Still for that read-out and setting: the value for `NCCCN1c2ccccc2CCc2ccc(Cl)cc21` was 10 µM; that for `O=S(=O)(NCCCN1c2ccccc2CCc2ccc(Cl)cc21)c1ccc(F)cc1` was > 40 µM. Take `O=S(=O)(NC1CCC2(OC1)c1ccccc1CCc1ccccc12)c1ccccc1` (configuration not stated): the GI50 was 22 µM. Same read-out and setting: as for `O=S(=O)(NC1CCC2(OC1)c1ccccc1CCc1ccccc12)c1ccc(C(F)(F)F)cc1` (configuration not stated), the figure is 15 µM; as for `O=S(=O)(NCCCN1c2ccccc2CCc2ccccc21)c1ccc(OC(F)(F)F)cc1`, 22 µM; as for `O=S(=O)(NCCCN1c2ccccc2OCc2cccnc21)c1ccc(OC(F)(F)F)cc1`, 19.1 µM.

With `O=S(=O)(N[C@H]1CC[C@H](N2c3ccccc3CCc3ccccc32)CC1)c1ccc(OC(F)(F)F)cc1`, the GI50 is 10 µM. As to `O=S(=O)(NCCC=C1c2ccccc2CCc2ccccc21)c1ccc(OC(F)(F)F)cc1`, the GI50 is 20 µM.

In the case of `N#Cc1ccc(S(=O)(=O)NCCCN2c3ccccc3CCc3ccc(Cl)cc32)cc1`, the GI50 came out at 20 µM. Turning to `O=S(=O)(N[C@H]1CC[C@@H](N2c3ccccc3CCc3ccccc32)CC1)c1ccc(Cl)cc1`, the GI50 stood at 10 µM. The same measure, in the same setting: as for `COc1ccc(S(=O)(=O)NCCCN2c3ccccc3Sc3ccc(Cl)cc32)cc1`, the figure is > 40 µM; as for `O=S(=O)(NCC/C=C1/c2ccccc2Sc2ccc(Cl)cc21)c1ccc(Cl)cc1`, > 40 µM; as for `O=S(=O)(NCCC=C1c2ccccc2CCc2ccccc21)c1ccc(Cl)cc1`, 18 µM.

Consider `O=S(=O)(NC1CCC2(OC1)c1ccccc1CCc1ccccc12)c1ccc(Cl)cc1` (configuration not stated), for which the GI50 was determined as 25 µM. The same measure, in the same setting: the value for `O=S(=O)(NCCCN1c2ccccc2Sc2ccc(Cl)cc21)c1cc(F)cc(F)c1` was 18 µM; that for `O=S(=O)(NCCN1c2ccccc2CCc2ccc(Cl)cc21)c1ccc(OC(F)(F)F)cc1` was 22 µM.

These data come from ChEMBL document CHEMBL3611968, “Reengineered tricyclic anti-cancer agents” (Bioorg Med Chem, 2015).
